# Results reported in ChEMBL document CHEMBL2021893, “Synthesis, structure-activity relationship and in vitro anti-mycobacterial evaluation of 13-n-octylberberine derivatives” (2012).
# The source made the active and inactive calls. The rule behind the calls is not given here.
# Tested on: Mycobacterium tuberculosis
# Test: Antimycobacterial activity against drug-susceptible Mycobacterium tuberculosis H37Rv measured 24 hrs post dose by microplate alamar blue assay
# Type: functional
# Summary of the method: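 Two-fold serial drug dilutions in 7H9 medium in 48-well plates, with H37Rv suspension added to give 4 × 10^-4 mg/mL bacteria per well. Plates were incubated at 37 °C, and alamar blue was added at an optimal time. The read was visual at 24 h after reagent addition. MIC was taken as the lowest concentration preventing the colour change.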
row,Structure (SMILES),MIC
1,CCCCCCCCc1c2[n+](cc3c(OC)c(OC)ccc13)CCc1cc3c(cc1-2)OCO3.[Cl-],2 µg/mL
2,CCCCCc1c2[n+](cc3c(OC)c(OC)ccc13)CCc1cc3c(cc1-2)OCO3,inactive
3,CCCCCCCCc1c2[n+](cc3c(OCC)c(OC)ccc13)CCc1cc(OCC)c(O)cc1-2.[Cl-],4 µg/mL
4,CCCCCCCCc1c2[n+](cc3c(OCCC)c(OC)ccc13)CCc1cc3c(cc1-2)OCO3.[Cl-],2 µg/mL
5,CCCCCCCCc1c2[n+](cc3c(OCC)c(OC)ccc13)CCc1cc(OCC)c(OCC)cc1-2.[Cl-],0.125 µg/mL
6,CCCCCCCCc1c2[n+](cc3c(OC)c(OC)ccc13)CCc1cc(OCC)c(O)cc1-2.[Cl-],2 µg/mL
7,CCCCCCCCc1c2[n+](cc3c(OCCC)c(OC)ccc13)CCc1cc(OCCC)c(O)cc1-2.[Cl-],4 µg/mL
8,CCCCCCCCc1c2[n+](cc3c(OC(=O)c4ccc(C)cc4)c(OC)ccc13)CCc1cc3c(cc1-2)OCO3.[Cl-],4 µg/mL
9,CCCCCCCCc1c2[n+](cc3c(OC)c(OC)ccc13)CCc1cc(OC)c(OC)cc1-2.[Cl-],2 µg/mL
10,CCCCCCCCc1c2[n+](cc3c(OC)c(OC)ccc13)CCc1cc(OCC)c(OCC)cc1-2.[Cl-],0.5 µg/mL
11,CCCCCCCCc1c2[n+](cc3c(OCC)c(OC)ccc13)CCc1cc3c(cc1-2)OCO3.[Cl-],4 µg/mL
12,CCCCCCCCc1c2[n+](cc3c(OCc4ccccc4)c(OC)ccc13)CCc1cc3c(cc1-2)OCO3.[Cl-],4 µg/mL
13,CCCCCCCCc1c2[n+](cc3c(OC)c(OC)ccc13)CCc1cc(OC)c(O)cc1-2.[Cl-],2 µg/mL
14,CCCCCCc1c2[n+](cc3c(OC)c(OC)ccc13)CCc1cc3c(cc1-2)OCO3,inactive
15,COc1ccc2cc3[n+](cc2c1OC)CCc1cc2c(cc1-3)OCO2,inactive
16,CCCCCCCc1c2[n+](cc3c(OC)c(OC)ccc13)CCc1cc3c(cc1-2)OCO3,inactive
17,CCCCCCCCc1c2[n+](cc3c(OC)c(OC)ccc13)CCc1cc(OCCC)c(O)cc1-2.[Cl-],4 µg/mL
18,CCCCCCCCc1c2[n+](cc3c(OS(=O)(=O)c4ccc(C#N)cc4)c(OC)ccc13)CCc1cc3c(cc1-2)OCO3.[Cl-],8 µg/mL
19,CCCCCCCCc1c2[n+](cc3c(OS(=O)(=O)c4ccc(C(F)(F)F)cc4)c(OC)ccc13)CCc1cc3c(cc1-2)OCO3.[Cl-],16 µg/mL
20,COc1ccc2c(C)c3[n+](cc2c1OC)CCc1cc2c(cc1-3)OCO2,inactive

row,Structure (SMILES),MIC
1,CCCCCCCCc1c2[n+](cc3c(OC)c(OC)ccc13)CCc1cc(OCc3ccccc3)c(O)cc1-2.[Cl-],2 µg/mL
2,CCCc1c2[n+](cc3c(OC)c(OC)ccc13)CCc1cc3c(cc1-2)OCO3,inactive
3,CO[C@H]1/C=C/O[C@@]2(C)Oc3c(C)c(O)c4c(O)c(c(/C=N/N5CCN(C)CC5)c(O)c4c3C2=O)NC(=O)/C(C)=C\C=C\[C@H](C)[C@H](O)[C@@H](C)[C@@H](O)[C@@H](C)[C@H](OC(C)=O)[C@@H]1C [RIFAMPIN],0.0625 µg/mL
4,CCCCCCCCc1c2[n+](cc3c(OCCCC)c(OC)ccc13)CCc1cc3c(cc1-2)OCO3.[Cl-],8 µg/mL
5,CCCCc1c2[n+](cc3c(OC)c(OC)ccc13)CCc1cc3c(cc1-2)OCO3,inactive
6,CCCCCCCCc1c2[n+](cc3c(O)c(OC)ccc13)CCc1cc(O)c(O)cc1-2.[Cl-],32 µg/mL
7,CCCCCCCCc1c2[n+](cc3c(OC)c(OC)ccc13)CCc1cc3c(cc1-2)OCCO3.[Cl-],2 µg/mL
8,CCCCCCCCc1c2[n+](cc3c(OCc4ccccc4)c(OC)ccc13)CCc1cc(OCc3ccccc3)c(OCc3ccccc3)cc1-2.[Cl-],8 µg/mL
9,CCCCCCCCc1c2[n+](cc3c(OC)c(OC)ccc13)CCc1cc(OCCCC)c(O)cc1-2.[Cl-],8 µg/mL
10,CCCCCCCCc1c2[n+](cc3c(OC)c(OC)ccc13)CCc1cc(O)c(O)cc1-2.[Cl-],16 µg/mL
11,CCc1c2[n+](cc3c(OC)c(OC)ccc13)CCc1cc3c(cc1-2)OCO3,inactive
12,CCCCCCCCc1c2[n+](cc3c(OC)c(OC)ccc13)CCc1cc(OCc3ccccc3)c(OCc3ccccc3)cc1-2.[Cl-],8 µg/mL
13,CCCCCCCCc1c2[n+](cc3c(OC(=O)c4ccc(OC)cc4)c(OC)ccc13)CCc1cc3c(cc1-2)OCO3.[Cl-],4 µg/mL
14,CCCCCCCCc1c2[n+](cc3c(OCc4ccccc4)c(OC)ccc13)CCc1cc(OCc3ccccc3)c(O)cc1-2.[Cl-],0.5 µg/mL
15,CCCCCCCCc1c2[n+](cc3c(OC)c(OC)ccc13)CCc1cc(OCCCC)c(OCCCC)cc1-2.[Cl-],2 µg/mL
16,NNC(=O)c1ccncc1 [ISONIAZID],0.0625 µg/mL
17,CCCCCCCCc1c2[n+](cc3c(OC)c(OC)ccc13)CCc1cc(OCCC)c(OCCC)cc1-2.[Cl-],2 µg/mL
18,CCCCCCCCc1c2[n+](cc3c(O)c(OC)ccc13)CCc1cc3c(cc1-2)OCO3.[Cl-],4 µg/mL
19,CCCCCCCCc1c2[n+](cc3c(OCCCC)c(OC)ccc13)CCc1cc(OCCCC)c(O)cc1-2.[Cl-],8 µg/mL
